# Screening data (PubChem BioAssay)
# This is a sample that favours compounds with a hit; in the whole collection about 1.6% have one here.
# ABCG2 inh = inhibitors of human ABCG2 transporter, ABCB1 counter-screen. Q9UNQ0. IgMXP3 cells, JC-1 efflux, flow cytometry. inhibition, % at 6.6 µM. 0.1% of 190,000 active. AID 1325;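 active = inhibition above 80%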;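 note: 0% = DMSO and 100% = nicardipine control wells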
#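 Measure – % inhibition of efflux relative to nicardipine and DMSO · Test system – ABCG2 IgMXP3 and barcoded ABCB1 CCRF-Adr cell mix · Control set – nicardipine as high control, DMSO as low control · Compound – one concentration, 6.6 µM final · Signal – flow cytometry of retained JC-1 fluorescence · Timing – 10 min exposure at 25 °C with rotation, no wash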
# PHOSPHO1 inh = PHOSPHO1 (human) inhibition; Q8TCT1; recombinant PHOSPHO1, absorbance phosphatase assay; inhibition, % at 13.3 µM; 1.1% of 290,000 active; AID 1565; in the data active = inhibition above about 60%
# ABCB1 inh = human ABCB1 inhibition, ABCG2 as counter-screen; P08183; CCRF-Adr cells, JC-1 efflux, flow cytometry; inhibition, % at 6.6 µM; AID 1326; 0.067% of 190,000 active; in the data active = inhibition above about 40%;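 note: 0% = vehicle and 100% = reference inhibitor; higher value means more JC-1 retained so stronger ABCB1 efflux block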
# PKD1 inh = inhibitors of human PKD1 kinase | Q15139 | PKD1 kinase fluorescence polarization assay | inhibition, % (concentration not given with the values) | 0.056% of 200,000 active; in the data active = inhibition above about 50%
# Target sequence (Q15139 whole entry, looked up): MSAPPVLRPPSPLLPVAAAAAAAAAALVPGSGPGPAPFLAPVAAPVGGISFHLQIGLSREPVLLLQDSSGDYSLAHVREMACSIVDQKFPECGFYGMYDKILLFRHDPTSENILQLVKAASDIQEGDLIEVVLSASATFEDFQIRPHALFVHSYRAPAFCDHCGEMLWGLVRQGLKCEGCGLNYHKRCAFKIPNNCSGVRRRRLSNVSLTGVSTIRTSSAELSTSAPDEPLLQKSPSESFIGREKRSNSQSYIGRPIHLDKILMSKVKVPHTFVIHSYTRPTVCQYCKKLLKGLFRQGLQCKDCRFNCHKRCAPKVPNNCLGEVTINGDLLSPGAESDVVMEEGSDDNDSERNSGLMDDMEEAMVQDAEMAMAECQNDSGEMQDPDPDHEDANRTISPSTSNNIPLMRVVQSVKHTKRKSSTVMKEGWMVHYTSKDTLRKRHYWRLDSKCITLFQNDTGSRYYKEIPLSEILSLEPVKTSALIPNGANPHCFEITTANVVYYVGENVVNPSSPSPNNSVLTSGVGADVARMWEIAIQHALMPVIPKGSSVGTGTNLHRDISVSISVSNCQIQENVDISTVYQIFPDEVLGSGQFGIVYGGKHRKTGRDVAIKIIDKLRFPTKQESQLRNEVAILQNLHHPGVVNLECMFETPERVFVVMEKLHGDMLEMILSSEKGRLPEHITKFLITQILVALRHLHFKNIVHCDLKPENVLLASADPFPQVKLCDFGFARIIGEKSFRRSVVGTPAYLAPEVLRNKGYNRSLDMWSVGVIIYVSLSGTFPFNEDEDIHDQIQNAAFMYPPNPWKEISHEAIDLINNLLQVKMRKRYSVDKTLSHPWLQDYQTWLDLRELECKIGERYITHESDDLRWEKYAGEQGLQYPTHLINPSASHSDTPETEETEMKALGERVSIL
# p47phox inh = p47phox (human) inhibition | P14598 | p47phox/p22phox peptide binding, fluorescence polarization, 2 h | inhibition, % at 24.7 µM | 0.53% of 220,000 active | AID 1274;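 active = inhibition above about 30%, limit read from the data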;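 note: 0% = p47phox with labelled peptide and 100% = labelled peptide alone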
# HSV replic up = increases HSV replication in cells. HSV replication augmentation in cells, fold increase. maximum fold increase. 0.005% of 220,000 active. AID 1956; in the data active = maximum fold increase above about 1.5; tested in PC3 cells
# * hit, by the source's call; i = inactive; ? = inconclusive; nt = no result shown.
SMILES,ABCG2 inh,PHOSPHO1 inh,ABCB1 inh,PKD1 inh,p47phox inh,HSV replic up
CCN(CC)S(=O)(=O)c1cc(NC(=O)CSc2nnc(-c3cccs3)o2)ccc1C,10.5,6.6,0.3,2.1,51.9*,i
CC(O)C1CCC2C3CC[C@H]4CC(O)CCC4(C)C3CC3(OCCO3)C12C (stereo partly drawn),4.1,-2.6,1.4,0.3,-5.4,i
NC1=NC(c2cccc(O)c2)n2c(nc3ccccc32)N1 (stereo not drawn),-2.9,-13.5,-2.5,7.1,-8.5,i
O=C(CNC(=O)c1cccs1)c1ccc([N+](=O)[O-])cc1,-2.1,67.3*,-0.5,-10.8,-14.0,i
COc1ccccc1CN1CC(C(=O)N(C)CCc2nc3ccc(F)cc3[nH]2)CCC1=O (stereo not drawn),nt,64.0*,nt,nt,nt,nt
Cc1ccc(N2C(=O)C3ON(c4ccccc4)C(CC(C)C)C3C2=O)cc1 (stereo not drawn),nt,21.4,nt,nt,-4.9,i
COc1ccc(Cl)cc1-c1nc(SCC(=O)N(C)C)n[nH]1,20.7,-16.5,0.1,-5.6,-13.6,i
COc1ccc(CC(=O)NNC(=S)NC(=O)c2cccnc2)cc1,nt,85.0*,nt,nt,-5.0,i
C=CCSC1=N/C(=C\C=C\c2ccco2)C(=O)S1,1.4,69.9*,-0.4,-4.3,-3.2,i
CCn1c(-c2ccc(F)cc2)n[nH]c1=S,2.2,-9.8,0.4,-3.0,1.1,i
COc1ccc(CNC(=O)C2Cc3ccccc3CN2C(=O)c2ccco2)cc1 (stereo not drawn),0.4,-8.2,1.1,105.1*,-12.1,i
Cc1cccc(NC(=O)c2sc3nc4c(c(-c5cccs5)c3c2N)CN(C)CC4)c1,0.9,-20.6,1.2,0.5,-7.3,?
COc1cc(C(=O)Nc2ccc(S(=O)(=O)NC(C)(C)C)cc2)cc(OC)c1OC,5.9,2.0,0.9,3.1,-0.5,i
Cc1ccc(CSC2=NCCN2C(=O)c2ccc(S(=O)(=O)N(C)C)cc2)cc1,1.2,-26.9,0.8,-4.4,-3.1,i
c1cn2cc(-c3ccc4c(c3)OCO4)nc2s1,1.0,68.4*,0.1,2.6,11.7,i
CC(C)(C)c1ccc(CN2N=Nc3ccccc3S2(=O)=O)cc1,1.5,26.7,0.5,-6.9,33.5*,i
COc1ccc(-n2c(C)nnc2SCC(=O)N2CCOCC2)cc1,nt,-70.3,nt,nt,nt,nt
CCCCNS(=O)(=O)c1ccc2nc(SCC(=O)c3ccc(C#N)cc3)[nH]c2c1,1.3,99.0*,0.3,-10.5,-26.1,i
Cc1ccc(OC(=O)C(C)c2cccc(C(=O)c3ccccc3)c2)cc1 (stereo not drawn),0.8,24.4,0.2,0.4,31.4*,i
NC(=O)C1CCN(Cc2nc3ccccc3c(=O)[nH]2)CC1,-0.2,10.7,-0.1,-4.1,33.5*,i
Cc1cc(Br)cc(C)c1OCCCCN(C)C,-0.1,22.4,0.1,-3.7,-4.6,i
O=C(CSc1nc(-c2ccccc2)c(-c2ccccc2)o1)NC1CCS(=O)(=O)C1 (stereo not drawn),12.0,-9.0,1.3,0.8,-9.8,i
CCc1ccc(NC(=O)CCC(=O)c2ccccc2)cc1,nt,1.2,nt,nt,nt,nt
COC(=O)CSc1nc(C)c(C)c(C)c1C(N)=O,1.3,62.2*,0.9,-2.6,-5.3,i
Cc1csc(N/N=C/c2c(F)cccc2Cl)n1,nt,15.3,nt,nt,nt,nt
SMILES,ABCG2 inh,PHOSPHO1 inh,ABCB1 inh,PKD1 inh,p47phox inh,HSV replic up
S=c1nn[nH]n1C12CC3CC(CC(C3)C1)C2,-0.1,101.6*,0.3,-4.4,-1.8,i
CCOCC(=O)Nc1nnc(COc2ccc(Cl)cc2)s1,-2.6,95.3*,-0.8,-9.4,-2.1,i
Nc1nc(-c2ccc(Cl)cc2)nn1C(=O)c1ccco1,1.0,8.0,-0.1,0.3,-4.2,i
CN1CCN(CCCNC(=O)c2ccc(/C=C3\Oc4ccccc4N(Cc4ccccc4F)C3=O)cc2)CC1,nt,35.9,nt,nt,nt,nt
CCSc1ccc2nnc(-c3cccc(F)c3)n2n1,6.6,93.8*,0.2,-7.5,2.8,i
Oc1c(C=Nc2ccccc2Cl)[nH]c2ccccc12,nt,63.1*,nt,nt,-35.2,i
O=S1(=O)c2ccccc2N=NN1Cc1ccc(Cl)c(Cl)c1,-0.7,6.9,-0.1,0.3,14.6,i
COc1ccc(Cl)cc1-c1n[nH]c(=S)n1C,5.9,84.8*,0.0,-1.2,-6.8,i
Cc1ccc(COc2ccsc2-c2n[nH]c(=S)n2C)cc1,-0.8,107.1*,-0.4,0.7,-3.7,i
O=C(CN1CCN(S(=O)(=O)c2ccc(F)cc2)CC1)Nc1ccc(Cl)cn1,nt,8.3,nt,nt,nt,nt
C=CCN1C=C/C(=C\C=C(C#N)C#N)c2ccccc21,-6.9,-1.3,-0.4,-3.6,82.6*,i
COCCn1c(SCCN2CCOCC2)nc2c1c(=O)[nH]c(=O)n2C,0.3,63.2*,0.0,5.7,-7.9,i
O=S(=O)(Cc1c(F)cccc1Cl)c1ncn[nH]1,-0.6,29.9,-0.4,-5.6,-18.1,i
Cc1ccc(CN2CCN(C(=O)c3ccncc3)CC2)cc1,-0.5,68.4*,-0.2,-2.4,3.0,i
Cc1cc2nnc(SCC(=O)N3C(C)CCCC3C)n2c(N)n1 (stereo not drawn),-0.2,-16.3,-0.1,-4.3,53.6*,i
Cc1ccc(-c2nn(-c3ccccc3)cc2C(=O)N2CCN(c3ccccn3)CC2)cc1,3.6,-7.1,9.1,-3.0,10.1,i
CCOC(=O)CN=C1CC(C)(C)CC2=C1Sc1ncnc(N(C)C)c1N2,21.6,96.8*,20.4,-15.2,-10.2,?
Cc1ccccc1CNC(=O)C1CCC(=O)N(C2CCCCCC2)C1 (stereo not drawn),nt,42.7,nt,nt,nt,nt
COCCSc1ccccc1C(=O)Nc1ccc([N+](=O)[O-])cc1OC,23.0,64.3*,0.1,-1.2,-6.0,i
Cc1ccc(-c2nnc(-c3cc(C)on3)o2)cc1,nt,61.1*,nt,nt,-8.9,i
CC1(C)C(=O)Nc2ccccc2N1C(=O)COC(=O)C1CCCCC1,2.1,7.4,0.5,-2.5,31.9*,i
CCCCCCc1c(O)nc(SCCN2CCOCC2)[nH]c1=O,-0.6,67.6*,0.2,0.0,3.5,i
CCn1cc(/C=C(\NC(=O)c2cc(OC)c(OC)c(OC)c2)C(=O)NCCN2CCOCC2)c2ccccc21,nt,29.3,nt,nt,nt,nt
c1cncc(-c2nnc(-c3cccnc3)nn2)c1,4.7,66.0*,0.2,-12.6,6.1,nt
